Reference: ChEMBL document CHEMBL1773031, “Maklamicin, an antibacterial polyketide from an endophytic Micromonospora sp” (J Nat Prod, 2011)
Converted amounts (≈) assume the structure as drawn.

Legend:
[1] = test system: HeLa; assay: Cytotoxicity against human HeLa cells after 48 hrs by MTT assay; assay type: functional, cell-based
[2] = test system: MCF7; assay: Cytotoxicity against human MCF7 cells after 48 hrs by MTT assay; assay type: functional, cell-based; settings: MCF7, 48 h
[3] = test system: Micrococcus luteus; assay: Antimicrobial activity against Micrococcus luteus ATCC 9343 after 20 hrs by microplate reader assay; assay type: functional; settings: ATCC 9343, 20 h
Procedure, shortened: (§1)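 Grown in Mueller Hinton broth on a reciprocal shaker for 20 h at 30 °C, then pelleted and resuspended in saline at 1 × 10^5 cells/mL. The suspension was mixed into fresh broth in 96-well plates with test sample in DMSO. Plates were incubated for 20 h at 30 °C, and growth was read as absorbance at 650 nm.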

[4] = test system: Bacillus subtilis; assay: Antimicrobial activity against Bacillus subtilis PCI219 after 20 hrs by microplate reader assay; assay type: functional; settings: PCI219, 20 h; procedure, shortened: as §1
[5] = test system: Bacillus cereus; assay: Antimicrobial activity against Bacillus cereus NBRC 15305 after 20 hrs by microplate reader assay; assay type: functional; settings: NBRC 15305, 20 h; procedure, shortened: as §1
[6] = test system: Enterococcus faecalis; assay: Antimicrobial activity against Enterococcus faecalis NBRC 100480 after 20 hrs by microplate reader assay; assay type: functional; settings: NBRC 100480, 20 h; procedure, shortened: as §1
[7] = test system: Escherichia coli; assay: Antimicrobial activity against Escherichia coli NIH-JC2 after 20 hrs by microplate reader assay; assay type: functional; settings: NIH-JC2, 20 h
Procedure, shortened: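 The E. coli preculture was grown in Mueller Hinton broth, shaken for 20 h at 30 °C, centrifuged and suspended in saline at 1 × 10^5 cells/mL. The suspension was combined in broth with sample dissolved in DMSO. Incubation was 20 h at 37 °C, with absorbance at 650 nm read on a microplate reader.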

[8] = test system: Staphylococcus aureus; assay: Antimicrobial activity against Staphylococcus aureus IFO 12732 after 20 hrs by microplate reader assay; assay type: functional; settings: IFO 12732, 20 h; procedure, shortened: as §1
[9] = test system: Candida albicans; assay: Antimicrobial activity against Candida albicans IFO 1594 after 20 hrs by microplate reader assay; assay type: functional; settings: IFO 1594, 20 h
Procedure, shortened: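 Yeast Nitrogen Base supplemented with 2% glucose was the medium. Cells were shaken for 20 h at 30 °C, pelleted and resuspended in saline at 1 × 10^5 cells/mL. They were mixed in medium with DMSO sample solution in 96-well plates and incubated for 20 h at 30 °C. Growth was measured as absorbance at 650 nm.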

Row | MIC [3] | MIC [4] | MIC [5] | MIC [6] | MIC [7] | MIC [8] | MIC [9] | SMILES | IC50 [1] | IC50 [2]
1 | 0.2 µg/mL (≈ 0.381 µM) | 1.7 µg/mL (≈ 3.24 µM) | 6.5 µg/mL (≈ 12.4 µM) | 13 µg/mL (≈ 24.8 µM) | > 50 µg/mL | 13 µg/mL (≈ 24.8 µM) | 50 µg/mL (≈ 95.3 µM) | C[C@H]1CC[C@@H]2[C@H](C=C[C@H]3[C@H](C)/C=C/C[C@]4(C)C=C(CO)[C@H](C[C@@H](C)O)C[C@]45OC(=O)C(=C5O)C(=O)[C@@]23C)C1 [MAKLAMICIN] | 17 µM | 34 µM
2 | 0.1 µg/mL | 0.05 µg/mL | 1.5 µg/mL | 0.2 µg/mL | 0.8 µg/mL | 0.05 µg/mL |  | CN(C)[C@@H]1C(O)=C(C(N)=O)C(=O)[C@@]2(O)C(O)=C3C(=O)c4c(O)cccc4[C@@](C)(O)[C@H]3C[C@@H]12.Cl [TETRACYCLINE HYDROCHLORIDE] |  | 
